Assay results from ChEMBL document CHEMBL4393663, “Targeting gliomas with triazene-based hybrids: Structure-activity relationship, mechanistic study and stability” (Eur J Med Chem, 2019).
Calls of active or inactive are those of the source. The calls are words filed in the database; no cut-off is given here.

Columns and labels:
[1] = Drug metabolism assessed as Cu2+-mediated compound decomposition by measuring aniline formation at 33 uM measured at 1 min interval for 30 mins by UV-Vis spectrophotometric analysis
Summary of the method: (§1)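 Decomposition monitored by UV-Vis spectroscopy in methanolic solutions containing Cu2+ or Zn2+.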

[2] = Drug metabolism assessed as Zn2+-mediated compound decomposition by measuring aniline formation at 33 uM measured at 30 mins interval for 12 hrs by UV-vis spectrophotometric analysis; summary of the method: as §1
[3] = Induction of alkylation in 5'-GGGAGA-3' single stranded DNA (unknown origin) at ssDNA to compound concentration ratio of 1:250M incubated for 1 hr by ESI-MS analysis
Summary of the method: (§2)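 Single-stranded oligonucleotide incubated with the compound in 10 mM ammonium bicarbonate buffer, pH 8.3, at 37 °C. Aliquots were taken at intervals and extracted three times with ethyl acetate, then centrifuged. The aqueous phase was analysed by flow-injection ESI(−) HRMS in 50:50 water/acetonitrile with 0.1% formic acid. Run in triplicate.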

[4] = target: T1, Histone deacetylase (Homo sapiens) (UniProt Q13547+O15379+Q9UBN7+Q92769+Q9UQL6+Q8WUI4+Q9BY41+Q96DB2+P56524+Q9UKV0+Q969S8); assay: Inhibition of HDAC in human HeLa nuclear extract assessed as enzyme residual activity at 100 uM using Boc-Lys(acetyl)-AMC as substrate and measured after 15 mins by fluorescence assay relative to control; format: cell-free
Summary of the method: (§3)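 Fluorometric HDAC activity kit with HeLa nuclear extract as enzyme source; compounds from 20 mM DMSO stock, tested in duplicate. Deacetylated substrate treated with lysine developer; fluorescence read after 15 min at ex 360/em 460 nm.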

[5] = Octanol-phosphate buffered saline distribution coefficient, log D of compound at pH 7.4 at 1 mg shake for 30 mins and measured after 48 hrs by HPLC analysis; format: physicochemical
[6] = Stability in 80% human plasma assessed as half life by HPLC analysis; format: ADME, cell-free
Summary of the method: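 Plasma pooled from 13 donors (heparin), stored at −18 °C, thawed slowly, diluted to 80% v/v with 10 mM PBS pH 7.4 at 37 °C; compound added from 10 mM acetonitrile stock; aliquots taken over time, centrifuged 12000 rpm 10 min, supernatant analyzed by HPLC for half-life; duplicate or triplicate runs.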

[7] = tested on: GL261; assay: Cytotoxicity against mouse GL261 cells assessed as reduction in cell viability incubated for 48 hrs by MTS assay; format: functional, cell-based; settings: GL261, 48 h
[8] = Stability of the compound in PBS buffer at pH 7.4 assessed as half life by HPLC analysis; format: physicochemical
[9] = target: T1, Histone deacetylase (Homo sapiens); assay: Inhibition of HDAC in human HeLa nuclear extract assessed as enzyme residual activity at 6.25 uM using Boc-Lys(acetyl)-AMC as substrate and measured after 15 mins by fluorescence assay relative to control; format: cell-free; summary of the method: as §3
[10] = target: T1, Histone deacetylase (Homo sapiens); assay: Inhibition of HDAC in human HeLa nuclear extract assessed as enzyme residual activity at 25 uM using Boc-Lys(acetyl)-AMC as substrate and measured after 15 mins by fluorescence assay relative to control; format: cell-free; summary of the method: as §3
[11] = tested on: GL261; assay: Induction of apoptosis in mouse GL261 cells assessed as reduction in cell viability at 10 uM incubated for 48 hrs by annexinV-PE/7-AAD staining based flow cytometric analysis; format: functional
Summary of the method: (§4)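 GL261 cells exposed 48 h; trypsinized adherent cells combined with medium cells, pelleted, resuspended in PBS/1% BSA, stained with annexin V-PE/7-AAD; flow cytometry gating viable (both negative), early apoptotic (annexin+/7-AAD−), late apoptotic/dead (both positive); two readings per sample; three independent experiments in duplicate.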

[12] = tested on: GL261; assay: Induction of morphological changes in mouse GL261 cells assessed as decrease in cell aspect ratio at 10 uM incubated for 48 hrs by Hoechst 33258 staining based fluorescence microscopic analysis; format: functional
Summary of the method: (§5)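 After 48 h exposure, GL261 cells on coverslips fixed in 4% paraformaldehyde, permeabilized (0.1% Triton X-100), blocked 30 min, stained with Alexa Fluor-594 phalloidin and Hoechst 33258; ten random fields at 630×; circularity (4π·area/perimeter²) and aspect ratio traced manually on ≥120 cells per condition; three independent experiments.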

[13] = tested on: GL261; assay: Induction of morphological changes in mouse GL261 cells assessed as increase in cell circularity at 10 uM incubated for 48 hrs by Hoechst 33258 staining based fluorescence microscopic analysis; format: functional; summary of the method: as §5
[14] = Stability of the compound in PBS buffer at pH 7.4 at 10^-5 M measured 5 min for 60 mins in presence of glutathione by UV-Vis spectrophotometric analysis; format: physicochemical; settings: pH 7.4, 1 h, 10 µM
[15] = tested on: SH-SY5Y; assay: Induction of apoptosis in human SH-SY5Y cells assessed as increase in late necrotic cells at 10 uM incubated for 48 hrs by annexinV-PE/7-AAD staining based flow cytometric analysis; format: functional, cell-based
Summary of the method: (§6)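 SH-SY5Y cells grown on poly-D-lysine/laminin, differentiated 7 days with 10 µM retinoic acid, then exposed 48 h. Adherent plus floating cells pooled, resuspended in PBS/1% BSA, stained annexin V-PE/7-AAD and counted by flow cytometry into viable, early apoptotic, late apoptotic/necrotic; two readings per sample; three independent experiments in duplicate.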

[16] = Induction of alkylation in 5'-GGGAGA-3' single stranded DNA (unknown origin) at ssDNA to compound concentration ratio of 1:3 to 1:250M incubated for 7 days by ESI-MS analysis; summary of the method: as §2
[17] = tested on: GL261; assay: Antiinvasive activity in mouse GL261 cells assessed as reduction in cell migration at 10 uM preincubated for 48 hrs and measured after 6 hrs by giemsa staining based Boyden chamber assay; format: functional
[18] = tested on: SH-SY5Y; assay: Induction of apoptosis in human SH-SY5Y cells assessed as reduction in cell viability at 10 uM incubated for 48 hrs by annexinV-PE/7-AAD staining based flow cytometric analysis; format: functional; summary of the method: as §6
[19] = tested on: GL261; assay: Induction of apoptosis in mouse GL261 cells assessed as increase in early apoptotic cells at 10 uM incubated for 48 hrs by annexinV-PE/7-AAD staining based flow cytometric analysis; format: functional, cell-based; summary of the method: as §4
[20] = Stability of compound in PBS buffer at pH 7.4 at 10^-5 M measured 5 min for 60 mins in presence of N-acetylcysteine by UV-Vis spectrophotometric analysis; format: physicochemical; settings: pH 7.4, 1 h, 10 µM
[21] = tested on: SH-SY5Y; assay: Induction of apoptosis in human SH-SY5Y cells assessed as increase in early apoptotic cells at 10 uM incubated for 48 hrs by annexinV-PE/7-AAD staining based flow cytometric analysis; format: functional, cell-based; summary of the method: as §6
[22] = target: T1, Histone deacetylase (Homo sapiens); assay: Inhibition of HDAC in human HeLa nuclear extract assessed as enzyme residual activity at 100 nM using Boc-Lys(acetyl)-AMC as substrate and measured after 15 mins by fluorescence assay relative to control; format: cell-free; summary of the method: as §3
[23] = target: T1, Histone deacetylase (Homo sapiens); assay: Inhibition of HDAC in human HeLa nuclear extract assessed as enzyme residual activity at 1 uM using Boc-Lys(acetyl)-AMC as substrate and measured after 15 mins by fluorescence assay relative to control; format: cell-free; summary of the method: as §3
[24] = target: T1, Histone deacetylase (Homo sapiens); assay: Inhibition of HDAC in human HeLa nuclear extract assessed as enzyme residual activity at 10 nM using Boc-Lys(acetyl)-AMC as substrate and measured after 15 mins by fluorescence assay relative to control; format: cell-free; summary of the method: as §3
[25] = Drug metabolism assessed as Zn2+-mediated compound decomposition by measuring aniline formation 33 uM measured at 1 min interval for 30 mins by UV-Vis spectrophotometric analysis; summary of the method: as §1
[26] = tested on: GL261; assay: Cytotoxicity against mouse GL261 cells assessed as reduction in cell viability at 0.1 to 100 uM incubated for 48 hrs by MTS assay; format: functional, cell-based
[27] = tested on: GL261; assay: Induction of apoptosis in mouse GL261 cells assessed as increase in late apoptotic cells at 10 uM incubated for 48 hrs by annexinV-PE/7-AAD staining based flow cytometric analysis; format: functional, cell-based; summary of the method: as §4
[28] = tested on: GL261; assay: Induction of apoptosis in mouse GL261 cells assessed as increase in necrotic cells at 10 uM incubated for 48 hrs by annexinV-PE/7-AAD staining based flow cytometric analysis; format: functional, cell-based; summary of the method: as §4

Compound	Activity [4]	logD at 30 min [5]	half-life [6]	IC50 [7]	half-life [8]	Activity [9]	Activity [10]	further results
CCOC(=O)c1ccc(/N=N/NC)cc1								Drug metabolism [1]: Metabolite detected; Drug metabolism [2]: Metabolite detected
CN=NNc1ccc(C#N)cc1								Drug metabolism [1]: Metabolite detected; Drug metabolism [2]: Metabolite detected; Activity [3]: Active
CCCC(CCC)C(=O)N(C)/N=N/c1ccc(Br)cc1	82.5%	4.81	> 40 h	80.6 µM	30.4 h	98.9%	95.6%	
CCCC(CCC)C(=O)N(C)/N=N/c1ccc(C#N)cc1	94.6%	4.84	> 40 h	> 100 µM	> 40 h	99.1%	98%	Activity [11]: Active; Activity [12]: Active; Activity [13]: Active; Stability [14]: Stable; Activity [15]: Active; Activity [16]: inactive; Activity [17]: Active; Activity [18]: Active; Activity [19]: Active; Stability [20]: Stable; Activity [21]: Active
O=C(/C=C/c1ccc2c(c1)C(=O)CC1(CCN(Cc3ccccc3)CC1)C2)NO								Activity [22]: 52.4%; Activity [23]: 10.9%; Activity [24]: 91%
CCCC(CCC)C(=O)N(C)/N=N/c1ccc(C(=O)OC)cc1	92.7%	4.7	> 40 h	6.7 µM	31.4 h	92.9%	97.3%	Activity [11]: Active; Activity [12]: Active; Activity [13]: Active; Activity [15]: Active; Activity [17]: Active; Activity [18]: Active; Activity [19]: Active; Activity [21]: Active
CCCC(=O)N(C)/N=N/c1ccc(C#N)cc1	54.9%	3.19	15.2 h	> 100 µM	> 40 h	97.1%	72.5%	Drug metabolism [25]: Metabolite not detected; Activity [26]: inactive; Drug metabolism [1]: Metabolite not detected
CCC(CC)C(=O)N(C)/N=N/c1ccc(C#N)cc1	95.1%	3.76	> 40 h	> 100 µM	> 40 h	97.7%	97.2%	Activity [26]: inactive
CCCC(CCC)C(=O)N(C)/N=N/c1ccc(C)cc1	89%	4.98	> 40 h	> 100 µM	31.3 h	94.5%	93.5%	
CCCC(CCC)C(=O)N(C)/N=N/c1ccc(C(C)=O)cc1	85.8%	4.56	> 40 h	47 µM	> 40 h	98.6%	94.8%	
CCCC(CCC)C(=O)N(C)/N=N/c1ccc(C(N)=O)cc1	79.8%	3.68	> 40 h	11.9 µM	> 40 h	90.5%	91.6%	Activity [11]: Active; Activity [27]: Active; Activity [12]: Active; Activity [28]: Active; Activity [13]: Active; Activity [15]: Active; Activity [17]: Active; Activity [18]: Active; Activity [19]: Active; Activity [21]: Active
CC(C)C(=O)N(C)/N=N/c1ccc(C#N)cc1	77.6%	2.95	13.9 h	> 100 µM	> 40 h	95.9%	92.7%	Activity [26]: inactive
CCCC(CCC)C(=O)N(C)/N=N/c1ccc(C(=O)OCC)cc1	55.3%	4.95	> 40 h	> 100 µM	34.1 h	88.3%	79.8%	Drug metabolism [25]: Metabolite not detected; Drug metabolism [1]: Metabolite not detected
Cn1nnc2c(C(N)=O)ncn2c1=O [TEMOZOLOMIDE]				> 100 µM	2 h			Activity [12]: inactive; Activity [13]: inactive; Activity [15]: Active; Activity [17]: Active; Activity [18]: Active; Activity [21]: Active
CCCC(CCC)C(=O)N(C)/N=N/c1ccc(Cl)cc1	66.4%	4.62	> 40 h	58.4 µM	27.3 h	93%	85.8%	
